Results reported in ChEMBL document CHEMBL3745671, “Discovery of N-[5-(6-Chloro-3-cyano-1-methyl-1H-indol-2-yl)-pyridin-3-ylmethyl]-ethanesulfonamide, a Cortisol-Sparing CYP11B2 Inhibitor that Lowers Aldosterone in Human Subjects” (J Med Chem, 2015).
The source made the active and inactive calls. The rule behind the calls is not given here.

Key:
Homo sapiens = test: Dose normalized Cmax in healthy human at 60 mg/kg, po bid; assay type: ADME, organism-based; settings: in vivo
How it was run: (§1)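 Double-blind, randomized, placebo-controlled study in healthy male and female volunteers aged 18-63 on a restricted sodium/potassium diet. Oral bid doses of 30, 60, 100 or 200 mg, drug:placebo 5:2. N per dose 10–17. AUCtau, Cmax and median Tmax reported; dose-normalized values are AUCtau/dose and Cmax/dose.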

[1] = Cmax in healthy human at 30 mg/kg, po bid; assay type: ADME, organism-based; set-up: dose 30 mg/kg, route oral; settings: in vivo; how it was run: as §1
[2] = target: T1, Cytochrome P450 11B2, mitochondrial (Rattus norvegicus, UniProt P30099); test: Inhibition of recombinant rat CYP11B2 using 11-deoxycorticosterone as substrate after 2 hrs by scintillation proximity assay
T1 sequence (P30099 whole entry): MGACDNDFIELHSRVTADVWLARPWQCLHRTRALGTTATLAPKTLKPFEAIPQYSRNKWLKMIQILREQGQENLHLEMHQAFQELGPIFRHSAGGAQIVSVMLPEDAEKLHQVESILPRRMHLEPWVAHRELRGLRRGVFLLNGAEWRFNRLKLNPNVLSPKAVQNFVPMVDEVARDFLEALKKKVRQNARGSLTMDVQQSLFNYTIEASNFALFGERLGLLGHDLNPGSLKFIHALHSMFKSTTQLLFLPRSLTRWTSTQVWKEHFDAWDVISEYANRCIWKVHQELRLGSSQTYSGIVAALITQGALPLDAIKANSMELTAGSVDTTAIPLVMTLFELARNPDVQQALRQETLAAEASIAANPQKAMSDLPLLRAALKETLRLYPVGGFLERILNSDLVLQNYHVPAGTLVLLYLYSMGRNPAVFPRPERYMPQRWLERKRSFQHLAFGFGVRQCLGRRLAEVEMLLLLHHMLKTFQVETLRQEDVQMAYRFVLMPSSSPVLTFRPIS

Cynomolgus monkey = test: Decrease in ACTH-stimulated plasma cortisol level of chair-trained chronically cannulated cynomolgus monkey model at 0.03 to 3 mg/kg, po compound administered followed by ACTH challenge for 24 hrs by LC/MS/MS analysis; assay type: functional, organism-based; settings: Macaca fascicularis
How it was run: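 Conscious chair-trained, chronically cannulated male cynomolgus monkeys; vascular access port via Huber needle. Baseline blood (heparin) before dosing; methylcellulose suspension po at 0.03, 0.1, 0.3 or 3 mg/kg (n=3/dose) or vehicle (n=6, same animals). ACTH(1–24) 3000 ng/kg iv 3 h post-dose; sampling 0.125–1 h post-ACTH, up to 8 h, and 23.5 and 24 h. Aldosterone and cortisol by RIA; drug by LC/MS/MS (LLOQ 0.26 nmol/L, lower values set to zero).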

[3] = Inhibition of CYP11B2 in cynomolgus monkey adrenal homogenates assessed as inhibition of aldosterone secretion; assay type: tissue-based, Macaca fascicularis
How it was run: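 Cynomolgus monkey adrenal homogenates, with 11-DOC as substrate; aldosterone secretion inhibition determined as IC50.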

- Cmax/dose (Homo sapiens): 2.8 ng/mL
- Cmax [1]: 117 ng/mL
- IC50 [2]: 27.4 µM
- IC50 [3]: 0.01 µM
SMILES: CCS(=O)(=O)NCc1cncc(-c2c(C#N)c3ccc(Cl)cc3n2C)c1
- Activity (Cynomolgus monkey): inactive
